Measurements reported in ChEMBL document CHEMBL4270616, “Asymmetrical meta-methoxylated diarylpentanoids: Rational design, synthesis and anti-cancer evaluation in-vitro” (Eur J Med Chem, 2018).

Columns and labels:
MCF7 [1] = assay: Cytotoxicity against human MCF7 cells assessed as inhibition of cell proliferation at 20 uM after 72 hrs by MTT assay relative to control; type: functional; details: MCF7, 72 h
In short: (§1)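 Single-concentration screen at 20 μM with 72 h exposure in DMEM with 10% FBS, final DMSO 0.1%. Read-out was MTT (5 mg/mL, 4 h, 37°C), DMSO solubilisation and absorbance at 570 nm, expressed as percent inhibition. Lines reaching a threshold percentage went on to IC50 determination.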

[2] = Cytotoxicity against human EJ28 cells assessed as inhibition of cell proliferation at 20 uM after 72 hrs by MTT assay relative to control; type: functional; details: EJ-28, 72 h; in short: as §1
SW-620 [3] = assay: Cytotoxicity against human SW620 cells after 72 hrs by MTT assay; type: functional, cell-based; details: SW-620, 72 h
In short: (§2)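 Tumour lines kept in DMEM with 10% FBS and 1% penicillin/streptomycin at 37°C, 5% CO2. Seeded at 1500-5000 cells/well by doubling time and size, 24 h, then compound in DMSO-containing medium (final DMSO 0.1%) for 72 h. MTT (5 mg/mL) 4 h at 37°C, DMSO solubilisation, absorbance at 570 nm.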

A549 [4] = assay: Cytotoxicity against human A549 cells after 72 hrs by MTT assay; type: functional, cell-based; details: A549, 72 h; in short: as §2
MCF7 [5] = assay: Cytotoxicity against human MCF7 cells after 72 hrs by MTT assay; type: functional, cell-based; details: MCF7, 72 h; in short: as §2
[6] = Cytotoxicity against human EJ28 cells after 72 hrs by MTT assay; type: functional, cell-based; details: EJ-28, 72 h; in short: as §2
NHDF = assay: Cytotoxicity against NHDF after 72 hrs by MTT assay; type: cell-based; details: Homo sapiens
In short: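 NHDF grown in DMEM with 5% FBS at 37°C, 5% CO2. Seeded at 1500-5000 cells/well, 24 h, then compound added in DMSO-containing medium (final DMSO 0.1%) for 72 h. MTT (5 mg/mL in medium) added for 4 h at 37°C, formazan dissolved in DMSO, absorbance read at 570 nm.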

A549 [7] = assay: Cytotoxicity against human A549 cells assessed as inhibition of cell proliferation at 20 uM after 72 hrs by MTT assay relative to control; type: functional; details: A549, 72 h; in short: as §1
HT-1080 [8] = assay: Cytotoxicity against human HT1080 cells assessed as inhibition of cell proliferation at 20 uM after 72 hrs by MTT assay relative to control; type: functional; details: HT-1080, 72 h; in short: as §1
HT-1080 [9] = assay: Cytotoxicity against human HT1080 cells after 72 hrs by MTT assay; type: functional, cell-based; details: HT-1080, 72 h; in short: as §2
SW-620 [10] = assay: Cytotoxicity against human SW620 cells assessed as inhibition of cell proliferation at 20 uM after 72 hrs by MTT assay relative to control; type: functional; details: SW-620, 72 h; in short: as §1

| Structure (SMILES) | inhibition at 20 µM (MCF7 [1]) [%] | inhibition at 20 µM [2] [%] | IC50 (SW-620 [3]) [µM] | IC50 (A549 [4]) [µM] | IC50 (MCF7 [5]) [µM] | IC50 [6] [µM] | IC50 (NHDF) [µM] | inhibition at 20 µM (A549 [7]) [%] | inhibition at 20 µM (HT-1080 [8]) [%] | IC50 (HT-1080 [9]) [µM] | inhibition at 20 µM (SW-620 [10]) [%] |
| --- | --- | --- | --- | --- | --- | --- | --- | --- | --- | --- | --- |
| COc1ccc(/C=C2\CCC/C(=C\c3ccccc3Br)C2=O)cc1OC | > 50 | > 50 | 5.3 | > 20 | 9.5 | 7.4 | 21.8 | > 50 | > 50 | 8.4 | > 50 |
| COc1ccc(/C=C2\CCC/C(=C\c3ccc(OC)c(OC)c3)C2=O)cc1 | > 50 | > 50 | 6.6 | > 20 | 7.8 | 8.4 | 30.9 | > 50 | > 50 | 7.2 | > 50 |
| COc1ccc(/C=C2\CCC/C(=C\c3ccc(O)c(Cl)c3)C2=O)cc1OC | > 50 | > 50 | 7.1 | > 20 | 12.3 | 8 | 21.9 | > 50 | > 50 | 7.6 | > 50 |
| COc1ccc(/C=C2\CCC/C(=C\c3cccc(OC)c3OC)C2=O)cc1 | > 50 | > 50 | 13.6 | > 20 | 18.6 | 16.8 | 43.5 | > 50 | > 50 | 16.3 | > 50 |
| COc1cccc(/C=C2\CCC/C(=C\c3cccc(OC)c3OC)C2=O)c1 | > 50 | > 50 | 7 | 16.4 | 5.9 | 10 | 16.4 | > 50 | > 50 | 9.9 | > 50 |
| COc1ccc(/C=C2\CCC/C(=C\c3ccc(O)cc3)C2=O)cc1OC | > 50 | > 50 | 7.7 | > 20 | 17 | 16.6 | 26.1 | > 50 | > 50 | 16.8 | > 50 |
| COc1ccc(/C=C2\CCC/C(=C\c3ccc(Cl)cc3)C2=O)cc1OC | > 50 | > 50 | 5.9 | 10.1 | 6.3 | 5.7 | 11.2 | > 50 | > 50 | 4.8 | > 50 |
| COc1ccc(/C=C2\CCC/C(=C\c3ccc(Br)cc3)C2=O)cc1OC | > 50 | > 50 | 5.2 | 16 | 6.9 | 7.1 | 13.1 | > 50 | > 50 | 4.3 | > 50 |
| COc1cccc(/C=C2\CCC/C(=C\c3cc(Cl)cc(Cl)c3)C2=O)c1OC | > 50 | > 50 | 5.5 | 12.5 | 4.3 | 7.5 | 21.6 | > 50 | > 50 | 6.1 | > 50 |
| COc1cccc(/C=C2\CCC/C(=C\c3ccc(Cl)cc3Cl)C2=O)c1OC | > 50 | > 50 | 16.3 | > 20 | > 20 | > 20 | 49.2 | > 50 | > 50 | > 20 | > 50 |
| COc1cccc(/C=C2\CCC/C(=C\c3cccc(O)c3)C2=O)c1OC | > 50 | > 50 | 6.4 | > 20 | 8.8 | 8.5 | 19.3 | > 50 | > 50 | 8.5 | > 50 |
| COc1cccc(/C=C2\CCC/C(=C\c3ccc(O)cc3)C2=O)c1OC | > 50 | > 50 | > 20 | > 20 | > 20 | > 20 | > 50 | > 50 | > 50 | > 20 | > 50 |
| COc1ccc(/C=C2\CCC/C(=C\c3cccc(Cl)c3Cl)C2=O)cc1OC | > 50 | > 50 | 10.8 | > 20 | 14.3 | 10.4 | 18.5 | > 50 | > 50 | 8.8 | > 50 |
| COc1cccc(/C=C2\CCC/C(=C\c3ccccc3Cl)C2=O)c1OC | > 50 | > 50 | 10.3 | > 20 | 11.3 | 12 | 44.2 | > 50 | > 50 | 11.7 | > 50 |
| COc1ccc(/C=C2\CCC/C(=C\c3cccc(Cl)c3)C2=O)cc1OC | > 50 | > 50 | 5.1 | 11 | 6 | 5.4 | 11.9 | > 50 | > 50 | 4.9 | > 50 |
| COc1cc(/C=C2\CCC/C(=C\c3cccc(OC)c3OC)C2=O)ccc1O | > 50 | > 50 | 8.6 | > 20 | 11.6 | 10.6 | 14.3 | > 50 | > 50 | 5.9 | > 50 |
| COc1ccc(/C=C2\CCC/C(=C\c3cccc(OC)c3OC)C2=O)c(OC)c1 | > 50 | > 50 | > 20 | > 20 | > 20 | > 20 | > 50 | > 50 | > 50 | > 20 | > 50 |
| COc1cccc(/C=C2\CCC/C(=C\c3ccc(Cl)c(Cl)c3)C2=O)c1OC | > 50 | > 50 | 10 | > 20 | 9 | 12.1 | 25.5 | > 50 | > 50 | 10.8 | > 50 |
| COc1ccc(/C=C2\CCC/C(=C\c3cc(Cl)cc(Cl)c3)C2=O)cc1OC | > 50 | > 50 | 2.5 | 5.5 | 3.8 | 4.2 | 8.3 | > 50 | > 50 | 3 | > 50 |
